Test results: ChEMBL document CHEMBL3351861, “New synthetic sulfone derivatives inhibit growth, adhesion and the leucine arylamidase APE2 gene expression of Candida albicans in vitro” (2015)
In brackets after ≈: the same amount, converted by molar mass.

Assays:
Candida albicans [1] = test: Antifungal activity against Candida albicans CAI4 expressing delta-cph1 (CPH1) gene assessed as growth inhibition at 0.25 ug/ml by CLSI M27-A3 method; type: functional; conditions: read-out: GI
How it was run: (§1)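 CLSI M27-A3 broth microdilution in RPMI, read after 48 h. Strains pre-grown 18 h in YEPD at 30°C. Final inoculum 0.5×10^2–2.5×10^3 cells/ml. Two-fold dilutions in RPMI came from a 1600 µg/ml stock in water with 9% DMSO; final DMSO was 0.09%. OD405 read, % inhibition = 100 − (CTW−SCW)/(GCW−SCW). Triplicate on three occasions, mean±SD.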

Candida albicans [2] = test: Antifungal activity against Candida albicans CAI4 expressing delta-efg1 (EFG1) gene assessed as growth inhibition at 0.25 ug/ml by CLSI M27-A3 method; type: functional; conditions: read-out: GI; how it was run: as §1
Candida albicans [3] = test: Antifungal activity against Candida albicans CAI4 expressing delta-cph1 (CPH1) gene assessed as growth inhibition at by CLSI M27-A3 method; type: functional
Candida albicans [4] = test: Inhibition of cell adhesion of compound pre-treated Candida albicans 90028 to human Caco2 cells assessed as cell adhesion level at 16 ug/ml pre-incubated for 18 hrs by colony counting method (reference value: 1.58 +/- 0.67%); type: functional, Caco-2; set-up: scale not given: the % may be the effect or the level left
Candida albicans [5] = test: Antifungal activity against Candida albicans 90028 assessed as growth inhibition at 16 ug/ml by CLSI M27-A3 method; type: functional; conditions: read-out: GI; how it was run: as §1
Candida albicans [6] = test: Antifungal activity against Candida albicans CAI4 expressing delta-efg1 (EFG1) gene assessed as growth inhibition at 16 ug/ml by CLSI M27-A3 method; type: functional; conditions: read-out: GI; how it was run: as §1
Candida albicans [7] = test: Antifungal activity against Candida albicans 90028 assessed as growth inhibition at 8 ug/ml by CLSI M27-A3 method; type: functional; conditions: read-out: GI; how it was run: as §1
Candida albicans [8] = test: Antifungal activity against Candida albicans CAI4 expressing delta-efg1 gene assessed as growth inhibition at 8 ug/ml by CLSI M27-A3 method; type: functional; conditions: read-out: GI
How it was run: (§2)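 CLSI M27-A3 broth microdilution in RPMI. Final inoculum 0.5×10^2 to 2.5×10^3 cells/ml. Seven two-fold concentrations from 0.25 to 16 µg/ml, with DMSO held at 0.09% (v/v) in all wells. Compound-free growth controls and sterility controls are run for each strain. […] Triplicate on three occasions.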

Candida albicans [9] = test: Antifungal activity against Candida albicans 90028 assessed as growth inhibition at 4 ug/ml by CLSI M27-A3 method; type: functional; conditions: read-out: GI; how it was run: as §1
Candida albicans [10] = test: Antifungal activity against Candida albicans CAI4 expressing delta-cph1 gene assessed as growth inhibition at 4 ug/ml by CLSI M27-A3 method; type: functional; conditions: read-out: GI; how it was run: as §1
Candida albicans [11] = test: Antifungal activity against Candida albicans CAI4 expressing delta-cph1 (CPH1) gene assessed as growth inhibition at 4 ug/ml by CLSI M27-A3 method; type: functional; conditions: read-out: GI; how it was run: as §1
Candida albicans [12] = test: Antifungal activity against Candida albicans CAI4 expressing delta-efg1 gene assessed as growth inhibition at 4 ug/ml by CLSI M27-A3 method; type: functional; conditions: read-out: GI; how it was run: as §2
Candida albicans [13] = test: Antifungal activity against Candida albicans 90028 assessed as growth inhibition at 2 ug/ml by CLSI M27-A3 method; type: functional; conditions: read-out: GI; how it was run: as §1
Candida albicans [14] = test: Antifungal activity against Candida albicans CAI4 expressing delta-efg1 (EFG1) gene assessed as growth inhibition at 2 ug/ml by CLSI M27-A3 method; type: functional; conditions: read-out: GI; how it was run: as §1
Candida albicans [15] = test: Antifungal activity against Candida albicans CAI4 expressing delta-cph1/delta-efg1 gene assessed as growth inhibition at 2 ug/ml by CLSI M27-A3 method; type: functional; conditions: read-out: GI; how it was run: as §1
Candida albicans [16] = test: Antifungal activity against Candida albicans CAI4 expressing delta-cph1/delta-efg1 (EFG1) gene assessed as growth inhibition at 2 ug/ml by CLSI M27-A3 method; type: functional; conditions: read-out: GI; how it was run: as §1
Candida albicans [17] = test: Antifungal activity against Candida albicans 90028 assessed as growth inhibition at 1 ug/ml by CLSI M27-A3 method; type: functional; conditions: read-out: GI; how it was run: as §1
Candida albicans [18] = test: Antifungal activity against Candida albicans CAI4 expressing delta-cph1 (CPH1) gene assessed as growth inhibition at 1 ug/ml by CLSI M27-A3 method; type: functional; conditions: read-out: GI; how it was run: as §1
Candida albicans [19] = test: Antifungal activity against Candida albicans CAI4 expressing delta-efg1 gene assessed as growth inhibition at 1 ug/ml by CLSI M27-A3 method; type: functional; conditions: read-out: GI; how it was run: as §2
Candida albicans [20] = test: Antifungal activity against Candida albicans CAI4 expressing delta-cph1/delta-efg1 gene assessed as growth inhibition at 1 ug/ml by CLSI M27-A3 method; type: functional; conditions: read-out: GI; how it was run: as §1
Candida albicans [21] = test: Antifungal activity against Candida albicans CAI4 expressing delta-cph1/delta-efg1 (EFG1) gene assessed as growth inhibition at 1 ug/ml by CLSI M27-A3 method; type: functional; conditions: read-out: GI; how it was run: as §1
Candida albicans [22] = test: Antifungal activity against Candida albicans CAI4 expressing delta-cph1 gene assessed as growth inhibition at 0.5 ug/ml by CLSI M27-A3 method; type: functional; conditions: read-out: GI; how it was run: as §1
Candida albicans [23] = test: Antifungal activity against Candida albicans CAI4 expressing delta-cph1 (CPH1) gene assessed as growth inhibition at 0.5 ug/ml by CLSI M27-A3 method; type: functional; conditions: read-out: GI; how it was run: as §1
Candida albicans [24] = test: Antifungal activity against Candida albicans CAI4 expressing delta-efg1 gene assessed as growth inhibition at 0.5 ug/ml by CLSI M27-A3 method; type: functional; conditions: read-out: GI; how it was run: as §1
Candida albicans [25] = test: Inhibition of cell adhesion of compound pre-treated Candida albicans CAI4 expressing delta-cph1 (CPH1) gene to human Caco2 cells assessed as cell adhesion level at 16 ug/ml pre-incubated for 18 hrs by colony counting method (reference value: 5.37 +/- 12.4%); type: functional, Caco-2; set-up: scale not given: the % may be the effect or the level left
Candida albicans [26] = test: Inhibition of cell adhesion of compound pre-treated Candida albicans CAI4 expressing delta-efg1/delta-cph1 gene to human Caco2 cells assessed as cell adhesion level at 16 ug/ml pre-incubated for 18 hrs by colony counting method (reference value: 1.22 +/- 0.78%); type: functional, Caco-2; set-up: scale not given: the % may be the effect or the level left
Candida albicans [27] = test: Inhibition of cell adhesion of compound pre-treated Candida albicans CAI4 expressing delta-cph1 (CPH1) gene to human Caco2 cells assessed as cell adhesion level at 8 ug/ml pre-incubated for 18 hrs by colony counting method (reference value: 5.37 +/- 12.4%); type: functional, Caco-2; set-up: scale not given: the % may be the effect or the level left
Candida albicans [28] = test: Inhibition of cell adhesion of compound pre-treated Candida albicans CAI4 expressing delta-cph1/delta-efg1 (EFG1) gene to human Caco2 cells assessed as cell adhesion level at 8 ug/ml pre-incubated for 18 hrs by colony counting method (reference value: 1.24 +/- 1.06%); type: functional, Caco-2; set-up: scale not given: the % may be the effect or the level left
Candida albicans [29] = test: Inhibition of cell adhesion of compound pre-treated Candida albicans CAI4 expressing delta-cph1 gene to human Caco2 cells assessed as cell adhesion level at 4 ug/ml pre-incubated for 18 hrs by colony counting method (reference value: 1.6 +/- 0.65%); type: functional, Caco-2; set-up: scale not given: the % may be the effect or the level left
Candida albicans [30] = test: Inhibition of cell adhesion of compound pre-treated Candida albicans CAI4 expressing delta-efg1 gene to human Caco2 cells assessed as cell adhesion level at 4 ug/ml pre-incubated for 18 hrs by colony counting method (reference value: 2.1 +/- 3.52%); type: functional, Caco-2; set-up: scale not given: the % may be the effect or the level left
Candida albicans [31] = test: Inhibition of cell adhesion of compound pre-treated Candida albicans CAI4 expressing delta-cph1 (CPH1) gene to human Caco2 cells assessed as cell adhesion level at 2 ug/ml pre-incubated for 18 hrs by colony counting method (reference value: 5.37 +/- 12.4%); type: functional, Caco-2; set-up: scale not given: the % may be the effect or the level left

Row | Compound | inhibition of growth at 0.25 µg/mL (Candida albicans [1]) [%] | inhibition of growth at 0.25 µg/mL (Candida albicans [2]) [%] | MIC90 (Candida albicans [3]) [µg/mL] | Activity (Candida albicans [4]) [%] | inhibition of growth at 16 µg/mL (Candida albicans [5]) [%] | inhibition of growth at 16 µg/mL (Candida albicans [6]) [%] | inhibition of growth at 8 µg/mL (Candida albicans [7]) [%] | inhibition of growth at 8 µg/mL (Candida albicans [8]) [%] | inhibition of growth at 4 µg/mL (Candida albicans [9]) [%] | inhibition of growth at 4 µg/mL (Candida albicans [10]) [%] | inhibition of growth at 4 µg/mL (Candida albicans [11]) [%] | inhibition of growth at 4 µg/mL (Candida albicans [12]) [%] | inhibition of growth at 2 µg/mL (Candida albicans [13]) [%] | inhibition of growth at 2 µg/mL (Candida albicans [14]) [%] | inhibition of growth at 2 µg/mL (Candida albicans [15]) [%] | inhibition of growth at 2 µg/mL (Candida albicans [16]) [%] | inhibition of growth at 1 µg/mL (Candida albicans [17]) [%] | inhibition of growth at 1 µg/mL (Candida albicans [18]) [%] | inhibition of growth at 1 µg/mL (Candida albicans [19]) [%] | inhibition of growth at 1 µg/mL (Candida albicans [20]) [%] | other results
1 | O=[N+]([O-])c1cc(S(=O)(=O)C(Cl)(Cl)Br)ccc1Cl | 96.7 | 99 | 16 (≈ 41.7 µM) | 0.68 | 99.6 | 99.5 | 99.5 | 99.5 | 99.4 | 98.7 | 99.7 | 99 | 98.9 | 99.3 | 98.8 | 99.3 | 98.8 | 98.7 | 98.5 | 98.8 | inhibition of growth at 1 µg/mL (Candida albicans [21]): 98.9%; inhibition of growth at 0.5 µg/mL (Candida albicans [22]): 97.4%; inhibition of growth at 0.5 µg/mL (Candida albicans [23]): 97.1%; inhibition of growth at 0.5 µg/mL (Candida albicans [24]): 98.7%; Activity (Candida albicans [25]): 0.48%; Activity (Candida albicans [26]): 0.43%; Activity (Candida albicans [27]): 2.78%; Activity (Candida albicans [28]): 1.26%; Activity (Candida albicans [29]): 0.55%; Activity (Candida albicans [30]): 1.14%; Activity (Candida albicans [31]): 2.38%
2 | O=[N+]([O-])c1cc(S(=O)(=O)C(Cl)Cl)ccc1Cl | 91.8 | 95.2 | 16 (≈ 52.5 µM) | 1.19 | 99.4 | 99.2 | 99.3 | 99.4 | 99.2 | 99.1 | 98.7 | 99.5 | 99.5 | 98.1 | 99.1 | 99.2 | 99.2 | 98.8 | 99.4 | 99.1 | inhibition of growth at 1 µg/mL (Candida albicans [21]): 99%; inhibition of growth at 0.5 µg/mL (Candida albicans [22]): 99.1%; inhibition of growth at 0.5 µg/mL (Candida albicans [23]): 96.7%; inhibition of growth at 0.5 µg/mL (Candida albicans [24]): 99.4%; Activity (Candida albicans [25]): 2.28%; Activity (Candida albicans [26]): 0.42%; Activity (Candida albicans [27]): 0.71%; Activity (Candida albicans [28]): 2.24%; Activity (Candida albicans [29]): 0.99%; Activity (Candida albicans [30]): 0.97%; Activity (Candida albicans [31]): 1.43%
3 | NNc1ccc(S(=O)(=O)C(Cl)(Br)Br)cc1[N+](=O)[O-] | 98.6 | 98.6 | 4 (≈ 9.45 µM) | 1.6 | 100 | 99.8 | 100 | 100 | 99.7 | 100 | 99.1 | 100 | 99.6 | 99.1 | 100 | 99.3 | 97.4 | 98.8 | 99.5 | 100 | inhibition of growth at 1 µg/mL (Candida albicans [21]): 98.8%; inhibition of growth at 0.5 µg/mL (Candida albicans [22]): 96.6%; inhibition of growth at 0.5 µg/mL (Candida albicans [23]): 98.8%; inhibition of growth at 0.5 µg/mL (Candida albicans [24]): 97.9%; Activity (Candida albicans [25]): 0.78%; Activity (Candida albicans [26]): 2.25%; Activity (Candida albicans [27]): 0.9%; Activity (Candida albicans [28]): 0.75%; Activity (Candida albicans [29]): 0.22%; Activity (Candida albicans [30]): 0.69%; Activity (Candida albicans [31]): 1.86%
